Where only a bound is given, the exact number is not on record here.

We go through 4 molecules from paper PMC4384654 (ChemMedChem, 2014).

Data set [1] in a line: Aqueous kinetic solubility assay. In kind it is physicochemical. As to conditions: Phosphate buffered saline, pH 7.4, single determination. In short, it runs like this:
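Test compound from a 10 mM DMSO stock was added to PBS pH 7.4 at a target 250 µM (2.5% DMSO final). Shaken 24 h at 25 °C, then centrifuged. Supernatant was analysed by UPLC/MS with UV at 215 nm. Solubility = peak-area ratio against a 250 µM reference in 1:1 CH3CN-H2O × reference concentration × dilution factor.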

Data set [2] in a line: In vitro rat plasma stability assay. In kind it is in vitro ADME. As to conditions: 37 °C, 1.0 μM. Put shortly:
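Test compound at 1.0 µM final was incubated at 37 °C in rat plasma (prewarmed 30 min) containing 10% DMSO. Samples at 0, 30, 60, 120, 240, 360 and 420 min were quenched in cold CH3CN with 200 nM warfarin internal standard and centrifuged. Supernatant was quantified by LC-MS/MS (MRM). Internal-standard-normalised response was plotted over time. Run in triplicate.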

Data set [3] concerns the target T1, FAAH prepared from rat brain homogenates (Rattus norvegicus, UniProt P97612).
T1 sequence (P97612 1-579): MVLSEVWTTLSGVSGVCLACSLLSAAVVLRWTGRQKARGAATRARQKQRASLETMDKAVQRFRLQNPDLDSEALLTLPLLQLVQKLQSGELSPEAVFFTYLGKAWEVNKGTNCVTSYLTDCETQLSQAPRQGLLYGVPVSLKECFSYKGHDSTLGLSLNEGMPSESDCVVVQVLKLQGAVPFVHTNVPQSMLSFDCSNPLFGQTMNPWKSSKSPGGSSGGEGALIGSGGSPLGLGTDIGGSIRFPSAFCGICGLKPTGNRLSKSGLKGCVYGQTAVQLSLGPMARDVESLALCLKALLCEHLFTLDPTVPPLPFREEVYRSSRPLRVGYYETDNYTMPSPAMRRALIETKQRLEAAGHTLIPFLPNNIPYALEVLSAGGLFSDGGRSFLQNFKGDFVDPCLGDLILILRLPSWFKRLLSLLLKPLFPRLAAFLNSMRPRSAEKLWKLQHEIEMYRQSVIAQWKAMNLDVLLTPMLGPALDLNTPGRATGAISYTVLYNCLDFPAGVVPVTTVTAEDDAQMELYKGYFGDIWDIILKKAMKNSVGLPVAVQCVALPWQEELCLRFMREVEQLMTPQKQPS
The experiment in a line: In vitro rat FAAH radiometric assay. In kind it is biochemical. As to conditions: read-out: r-FAAH IC50; rat brain homogenate, mean ± SEM (n=3).

Data set [4] is described as follows: In vitro mouse liver microsomes. In kind it is in vitro ADME. As to conditions: 5 μM compound, mean of three determinations. Put shortly:
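Test compound at 5 µM (0.1% DMSO) was preincubated 15 min with 1.25 mg/mL mouse liver microsomes in 100 mM Tris-HCl pH 7.4. At time zero, NADP 1 mM, G6P 20 mM, MgCl2 2 mM and G6P dehydrogenase 2 Units were added; shaken at 37 °C. Samples at 0–60 min were quenched in acetonitrile with warfarin internal standard and analysed by LC-MS/MS (MRM). A no-cofactor control was sampled at the end.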
(Liver microsomes are a subcellular fraction often used to study metabolism.)

The next data set addresses T2, human FAAH-1 (Homo sapiens, UniProt O00519).
T2 sequence (O00519 1-579): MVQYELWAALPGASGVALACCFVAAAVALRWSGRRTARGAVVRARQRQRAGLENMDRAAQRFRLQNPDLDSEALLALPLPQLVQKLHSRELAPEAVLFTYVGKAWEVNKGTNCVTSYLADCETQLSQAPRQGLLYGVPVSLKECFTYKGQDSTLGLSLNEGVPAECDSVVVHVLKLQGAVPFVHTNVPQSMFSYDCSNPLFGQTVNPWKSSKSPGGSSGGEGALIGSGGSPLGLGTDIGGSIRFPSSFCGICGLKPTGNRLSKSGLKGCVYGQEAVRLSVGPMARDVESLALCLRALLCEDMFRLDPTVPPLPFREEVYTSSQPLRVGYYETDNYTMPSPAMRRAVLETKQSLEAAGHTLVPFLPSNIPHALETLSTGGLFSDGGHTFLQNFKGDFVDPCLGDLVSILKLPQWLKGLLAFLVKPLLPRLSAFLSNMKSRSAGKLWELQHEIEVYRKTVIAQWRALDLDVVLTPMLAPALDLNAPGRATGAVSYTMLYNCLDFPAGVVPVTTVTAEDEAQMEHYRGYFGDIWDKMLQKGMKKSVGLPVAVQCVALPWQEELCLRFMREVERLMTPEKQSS
The experiment in a line: In vitro human FAAH fluorescent assay. The class given is biochemical. The conditions noted are these: h-FAAH-1 vs r-FAAH.

The target in another data set is T3, purified rat MGL (Rattus norvegicus, UniProt Q8R431).
T3 sequence (Q8R431 1-303): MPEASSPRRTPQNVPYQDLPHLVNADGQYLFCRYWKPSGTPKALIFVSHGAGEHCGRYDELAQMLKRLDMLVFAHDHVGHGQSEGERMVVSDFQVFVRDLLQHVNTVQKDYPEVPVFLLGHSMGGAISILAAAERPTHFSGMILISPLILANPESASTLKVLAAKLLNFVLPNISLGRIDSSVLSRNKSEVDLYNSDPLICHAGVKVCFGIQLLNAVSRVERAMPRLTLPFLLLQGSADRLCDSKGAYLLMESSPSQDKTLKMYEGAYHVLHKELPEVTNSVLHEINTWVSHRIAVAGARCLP
The experiment in a line: MGL activity assay. In kind it is biochemical. The conditions noted are these: tested at concentrations up to 100 μM (Figure S1).

`O=C(NC1CCCCC1)Oc1cccc(-c2ccccc2)c1` [Compound 1a, URB524, reference compound] displayed a Kinetic sol. in data set [1] of 6 µM. In data set [2], the Plasma half-life is 62 ± 19 min. Further, in data set [3], the IC50 was determined as 5.7 ± 1.2 nM. The “MLM Stab. half-life” value in data set [4] was <5 min.

With `COc1cc(Cn2cc(COC(=O)NC3CCCCC3)nn2)cc(OC)c1` [Compound 27, [1-[(3,5-dimethoxyphenyl)methyl]triazol-4-yl]methyl N-cyclohexylcarbamate], on human FAAH-1, the “Higher potency on h-FAAH-1 with respect to r-FAAH” value is recorded as 3 fold. The molecule also gave a Kinetic sol. in data set [1] of 18 µM. Besides, the concentration for half-maximal inhibition (IC50) in data set [3] amounted to 10.5 ± 2.9 nM. Moreover, at purified rat MGL, the “Inhibition of MGL activity” value is listed as “None of the compounds inhibited MGL activity”. The “MLM Stab. half-life” value in data set [4] is reported as 5 min.

As to `COc1cccc(Cn2cc(CNC(=O)OCc3cn(Cc4cccc(OC)c4)nn3)nn2)c1` [Compound 34b, [1-[(3-methoxyphenyl)methyl]triazol-4-yl]methyl N-[[1-[(3-methoxyphenyl)methyl]triazol-4-yl]methyl]carbamate], the Kinetic sol. in data set [1] is 174 µM. The half-inhibitory concentration (IC50) in data set [3] was 3.9 ± 0.7 nM. Besides, the “Inhibition of MGL activity” value on purified rat MGL is reported as “None of the compounds inhibited MGL activity”. The “MLM Stab. half-life” value in data set [4] is 6 min.

For `COc1ccc(Cn2cc(CNC(=O)OCc3cn(Cc4cccc(OC)c4)nn3)nn2)cc1` [Compound 40, [1-[(3-methoxyphenyl)methyl]triazol-4-yl]methyl N-[[1-[(4-methoxyphenyl)methyl]triazol-4-yl]methyl]carbamate], the Kinetic sol. in data set [1] is 152 µM. Further, the IC50 in data set [3] stood at 5.8 ± 0.6 nM. In addition, the “Inhibition of MGL activity” value on purified rat MGL is “None of the compounds inhibited MGL activity”. The “MLM Stab. half-life” value in data set [4] is 8 min.

The IC50 is the concentration that inhibits the measured activity by half.
